This note sets out measurements from ChEMBL document CHEMBL1759921, “N5-phosphonoacetyl-L-ornithine (PALO): a convenient synthesis and investigation of influence on regulation of amino acid biosynthetic genes in Saccharomyces cerevisiae” (Bioorg Med Chem Lett, 2011).

The source made the active and inactive calls. No cut-off for these calls is given here.

Holding throughout (assay type): functional, organism-based
In assay [1] the test system is Saccharomyces cerevisiae. Nature of the assay: Decrease in ARG5,6 mRNA level in Saccharomyces cerevisiae BY4741 at 15 uM by Northern blot analysis in presence of arginine relative to control. Put shortly: (§1)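 BY4741 inoculated from a saturated culture (30 °C, YPD) into minimal medium with leucine, methionine, uracil and histidine. Treatments were added at inoculation: 15 µM PALO in 50 mM potassium phosphate pH 6.8, buffer alone (untreated), 1 mg/mL L-arginine, or both. Cells grown at 30 °C and harvested at mid-log (OD600 0.4–0.6). mRNA measured by quantitative northern blot, normalized to SCR1; mean of three replicates.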

Assay [2] has as its system Saccharomyces cerevisiae. The assay can be described thus: Decrease in TRP5 mRNA level in Saccharomyces cerevisiae BY4741 at 15 uM by Northern blot analysis in presence of arginine relative to control. A digest of the protocol:
as §1

The test system of assay [3] is Saccharomyces cerevisiae. The assay can be described thus: Increase in TAP-tagged ARG5,6 protein level in Saccharomyces cerevisiae YSC1178-7500224 at 15 uM by Western blotting analysis relative to control. A digest of the protocol:
(§2)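 TAP-tagged strains (BY4741 background, untagged BY4741 as control) were grown from a saturated culture in supplemented minimal medium. At inoculation they received 15 µM PALO in 50 mM potassium phosphate pH 6.8, buffer alone, 1 mg/mL L-arginine, or both. Cells grown at 30 °C and harvested at OD600 0.4–0.6. Extracts were western blotted with anti-TAP antibody, with Coomassie-stained duplicate gels as loading controls. Band intensity was quantified.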
(In general: A western blot detects proteins with antibodies after separation by electrophoresis.)

Assay [4] deals with Saccharomyces cerevisiae. The assay can be described thus: Decrease in TAP-tagged CPA1 protein level in Saccharomyces cerevisiae YSC1178-7502950 at 15 uM by Western blotting analysis in presence of arginine relative to control. Put shortly: as §2
In assay [5] the test system is Saccharomyces cerevisiae. The assay can be described thus: Increase in CPA1 mRNA level in Saccharomyces cerevisiae BY4741 at 15 uM by Northern blot analysis relative to control. Put shortly:
as §1

For assay [6], the system named is Saccharomyces cerevisiae. The assay can be described thus: Increase in TRP5 mRNA level in Saccharomyces cerevisiae BY4741 at 15 uM by Northern blot analysis relative to control. A digest of the protocol: as §1
Assay [7] deals with Saccharomyces cerevisiae. Nature of the assay: Decrease in TAP-tagged TRP5 protein level in Saccharomyces cerevisiae YSC1178-7500415 at 15 uM by Western blotting analysis in presence of arginine relative to control. A digest of the protocol: as §2
Assay [8] has as its system Saccharomyces cerevisiae. Nature of the assay: Effect on growth rate in Saccharomyces cerevisiae BY4741. A digest of the protocol:
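Growth followed at 30 °C in nitrogen-limiting medium: 2% dextrose, 1 mM ammonium sulfate, 100 µM potassium phosphate pH 6.8, and 10 µg/mL each of leucine, methionine, uracil and histidine.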

Assay [9] deals with Saccharomyces cerevisiae. The assay can be described thus: Increase in ARG5,6 mRNA level in Saccharomyces cerevisiae BY4741 at 15 uM by Northern blot analysis relative to control. Put shortly: as §1
Assay [10] deals with Saccharomyces cerevisiae. Nature of the assay: Increase in TAP-tagged TRP5 protein level in Saccharomyces cerevisiae YSC1178-7500415 at 15 uM by Western blotting analysis relative to control. A digest of the protocol:
as §2

In assay [11] the test system is Saccharomyces cerevisiae. The assay can be described thus: Increase in TAP-tagged CPA1 protein level in Saccharomyces cerevisiae YSC1178-7502950 at 15 uM by Western blotting analysis relative to control. A digest of the protocol:
as §2

Assay [12] has as its system Saccharomyces cerevisiae. The assay can be described thus: Decrease in TAP-tagged ARG5,6 protein level in Saccharomyces cerevisiae YSC1178-7500224 at 15 uM by Western blotting analysis in presence of arginine relative to control. Put shortly:
as §2

The subject of assay [13] is Saccharomyces cerevisiae. Nature of the assay: Decrease in CPA1 mRNA level in Saccharomyces cerevisiae BY4741 at 15 uM by Northern blot analysis in presence of arginine relative to control. Put shortly: as §1
The test system of assay [14] is Saccharomyces cerevisiae. The assay can be described thus: Decrease in CPA1 mRNA level in Saccharomyces cerevisiae BY4741 at 1 mg/ml by Northern blot analysis relative to control. Put shortly: as §1
For assay [15], the system named is Saccharomyces cerevisiae. Nature of the assay: Decrease in TRP5 mRNA level in Saccharomyces cerevisiae BY4741 at 1 mg/ml by Northern blot analysis relative to control. Put shortly: as §1
Assay [16] relates to Saccharomyces cerevisiae. The assay can be described thus: Decrease in TAP-tagged CPA1 protein level in Saccharomyces cerevisiae YSC1178-7502950 at 1 mg/ml by Western blotting analysis relative to control. Put shortly:
as §2

For assay [17], the system named is Saccharomyces cerevisiae. The assay can be described thus: Decrease in TAP-tagged TRP5 protein level in Saccharomyces cerevisiae YSC1178-7500415 at 1 mg/ml by Western blotting analysis relative to control. A digest of the protocol:
as §2

In assay [18] the test system is Saccharomyces cerevisiae. Nature of the assay: Decrease in TAP-tagged ARG5,6 protein level in Saccharomyces cerevisiae YSC1178-7500224 at 1 mg/ml by Western blotting analysis relative to control. Put shortly:
as §2

The subject of assay [19] is Saccharomyces cerevisiae. The assay can be described thus: Decrease in ARG5,6 mRNA level in Saccharomyces cerevisiae BY4741 at 1 mg/ml by Northern blot analysis relative to control. Put shortly:
as §1

For the compound `N[C@@H](CCCNC(=O)CP(=O)(O)O)C(=O)O`, the result in assay [1], in [4], in assay [12] and in [13] was Active. Further, the result in assay [2], in assay [3], in [5], in [6], in [7] and in assay [8] was inactive. The outcome in assay [9], in [10] and in assay [11] was inactive.

As for `N=C(N)NCCC[C@H](N)C(=O)O`, the outcome in assay [14], in assay [16], in [18] and in assay [19] was Active. Also, the result in [15] and in assay [17] was inactive.
